# Assay outcomes: PubChem BioAssay, Broad Institute
# The list is not random: actives were taken first. Their share in the collection is about 2.2%.
# Statin myotox sup: suppressors of statin myotoxicity in C2C12 myotubes, primary screen, cell-based, single point, plate reader; AID 602340, 2012; rescue of ATP level, % at 7.49 µM; C2C12 myotubes + simvastatin, ATP luminescence, 48 h; scaled: DMSO 0, geranylgeraniol control 100; 330,000 compounds, 0.78% hits;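 active means mean ATP rescue above about 67%, or every replicate alone reaching that limit, limit read from the data, passing the limit was not always enough; inconclusive means no clear call, values can overlap the other calls; inactive means mean under the limit and some replicate under it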;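 further: myotubes were challenged with 10 µM simvastatin during compound exposure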
# E-sel inducer: E-selectin induction in HUVECs, primary screen, imaging, HUVEC, immunofluorescence imaging, single point | AID 686992, 2013 | 260,000 compounds, 0.37% hits | activation, % at 7.58 µM | normalized: neutral wells 0, TNF-alpha wells 100 | P16581;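 active means mean E-selectin-positive cell signal at least 10% of the positive control, reached in at least 60% of replicates, without over 20% cell loss; inconclusive means no rule given, readout overlaps actives, possibly toxicity-flagged; inactive means the rest, including those meeting only one limit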
# Target sequence (P16581 whole entry, looked up): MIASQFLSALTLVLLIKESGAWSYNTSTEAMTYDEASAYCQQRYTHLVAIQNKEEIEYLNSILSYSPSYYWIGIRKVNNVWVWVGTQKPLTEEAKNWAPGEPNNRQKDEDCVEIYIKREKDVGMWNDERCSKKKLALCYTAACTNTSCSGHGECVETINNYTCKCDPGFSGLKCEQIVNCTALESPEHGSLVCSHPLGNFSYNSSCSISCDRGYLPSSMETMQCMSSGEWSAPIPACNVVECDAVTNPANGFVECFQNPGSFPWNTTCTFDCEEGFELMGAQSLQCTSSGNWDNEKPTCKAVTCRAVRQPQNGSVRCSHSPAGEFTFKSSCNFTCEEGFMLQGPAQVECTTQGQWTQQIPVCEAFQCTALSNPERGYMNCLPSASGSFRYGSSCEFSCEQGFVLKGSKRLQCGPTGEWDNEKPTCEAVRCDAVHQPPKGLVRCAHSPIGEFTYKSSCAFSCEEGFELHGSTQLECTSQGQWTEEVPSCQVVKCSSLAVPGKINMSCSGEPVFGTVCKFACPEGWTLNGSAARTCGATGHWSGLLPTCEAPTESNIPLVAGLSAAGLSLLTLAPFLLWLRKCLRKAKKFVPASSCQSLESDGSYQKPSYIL
#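 Test system – human umbilical vein endothelial cells (HUVEC), E-selectin induction · Input – 3,000 HUVEC seeded per well · Buffer or medium – EGM-2, gelatin · Compound dosing – single-point compound dose · Detection – immunofluorescence imaging · Measure – percent E-selectin-positive cells · Controls – TNF-alpha high, DMSO low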
# DENV2 CPE: inhibitors of DENV2 cytopathic effect, primary screen, cell-based, plate reader, single concentration; DENV2-infected cells, cytopathic effect rescue; 350,000 compounds, 1.7% hits; CPE inhibition, % at 9.99 µM; in the data active means CPE inhibition above about 20%, passing the limit was not always enough; inconclusive means no clear call, values can overlap the other calls; tested in BHK-21 cells;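 further: 0% = median of neutral control wells and 100% = median of positive control wells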
# * hit, by the source's call; ? = inconclusive; / = not tested or not shown.
SMILES,Statin myotox sup,E-sel inducer,DENV2 CPE
Cc1[nH]c2ccccc2c1CC(=O)Nc1ccc(N(C)c2cccnc2)c(-c2cccc(Cl)c2)c1,/,0,43*
C[C@@H]1CN([C@H](C)CO)C(=O)c2cc(NC(=O)Nc3ccccc3)ccc2O[C@@H](C)CCCCO[C@H]1CN(C)C(=O)NC1CCCCC1,/,1,/
CC1C(=O)N(Cc2cn(CCC3OCCCO3)nn2)CCS(=O)(=O)N1Cc1ccc(-c2ccccc2)cc1 (configuration not stated),-1,0,5
CCOCCc1nnc(NC(=O)CCc2ccccc2)s1,/,/,8
O=C(c1cccnc1)N1C[C@H]2[C@@H](c3ccccc31)[C@@H](CO)N2C(=O)Nc1ccc(F)cc1,1,1,-10
Cc1ccccc1C(=O)N1CCN(c2ccc(NC(=O)c3ccc([N+](=O)[O-])o3)cc2)CC1,167*,/,-4
COc1ccc(NC(=O)N[C@@H]2CC[C@@H](CCNS(=O)(=O)c3cccc(Cl)c3)O[C@@H]2CO)cc1,-10,0,114*
C[C@H]1CN([C@@H](C)CO)C(=O)c2cccc(NC(=O)C3CCCCC3)c2O[C@H]1CN(C)C(=O)Nc1ccc(C(F)(F)F)cc1,-122,0,27*
Clc1ccc(/C=N/c2c(-c3ccco3)nc3ccccn23)cc1,-3,/,/
N#C[C@@H]1[C@@H](c2ccc(C#Cc3cccnc3)cc2)[C@@H](CO)N1C(=O)C1CCCC1,/,0,1
C[C@@H]1CN([C@H](C)CO)C(=O)c2cc(NC(=O)c3ccccc3)ccc2O[C@@H](C)CCCCO[C@@H]1CN(C)S(=O)(=O)c1ccc(F)cc1,/,0,98*
CCCC(=O)Nc1ccc2c(c1)OC[C@@H](C)N(C(=O)CN1CCOCC1)C[C@@H](C)[C@H](OC)CN(C)C2=O,-7,0,21*
CO[C@@H]1CN(C)C(=O)c2ccc(NC(=O)c3cnccn3)cc2OC[C@@H](C)N(C(C)=O)C[C@@H]1C,3,0,3
Cc1ccccc1NC(=S)NC1CCCC1,-2,/,0
C[C@H](O)C#Cc1ccc([C@H]2[C@@H](CO)N3CCCCN(C(=O)c4ccncc4)C[C@@H]23)cc1,6,0,-9
C/C=C/c1ccc([C@H]2[C@@H](CO)N(CC3CCCC3)C23CN(C(=O)CC2CC2)C3)cc1,/,0,-4
Cc1noc(C)c1NC(=O)Nc1ccc2c(c1)C(=O)N([C@@H](C)CO)C[C@@H](C)[C@H](CN(C)C(=O)C1CCCCC1)OCCCC[C@@H](C)O2,/,0,2
C=CCNC(=S)N1CCC(C(=O)c2ccc(F)cc2)CC1,6,0,53*
CC(=O)N(C)C[C@H]1Oc2cc(-c3cncnc3)ccc2S(=O)(=O)N([C@@H](C)CO)C[C@H]1C,10,0,-4
CO[C@H]1CN(C)C(=O)c2cc(NC(=O)C3CC3)ccc2OC[C@@H](C)N(Cc2ccncc2)C[C@@H]1C,-1,0,-12
O=C(C[C@H]1CC[C@@H]2[C@H](COC[C@H](O)CN2C(=O)c2ccccc2)O1)Nc1nccs1,2,0,-3
Cc1ccc(S(=O)(=O)N(C)C[C@H]2Oc3ccc(NC(=O)Nc4ccc(F)cc4)cc3CC(=O)N([C@H](C)CO)C[C@@H]2C)cc1,-25,0,80*
c1ccc(-c2ccc3[nH]ccc3c2)cc1,2,0,87*
O=C(NCCCn1ccnc1)/C(=C/c1cccs1)NC(=O)c1ccco1,5,6,5
COCC(=O)Nc1ccc2c(c1)OC[C@H](C)N(C(=O)CC1CC1)C[C@@H](C)[C@@H](OC)CN(C)C2=O,1,0,-3
SMILES,Statin myotox sup,E-sel inducer,DENV2 CPE
COc1ccc(/C=N/NC(=S)SC)cc1OC,/,0,1
C[C@@H]1CN([C@H](C)CO)C(=O)c2cc(NC(=O)Nc3ccccc3)ccc2O[C@@H]1CN(C)Cc1ccc2c(c1)OCO2,-27,2,?
Nc1c(Cl)cc(C2=NCCn3nc4ccccc4c32)cc1Cl,1,/,22*
O=C(C[C@@H]1C[C@@H]2c3cc(NS(=O)(=O)c4ccc(F)cc4)ccc3O[C@@H]2[C@@H](CO)O1)NCc1cccc(F)c1,6,0,?
CO[C@@H]1CN(C)C(=O)c2cc(NC(=O)C3CCC3)ccc2OC[C@@H](C)N(Cc2ccncc2)C[C@@H]1C,-8,0,41*
COc1cccc(-c2ccc([C@H]3[C@H]4CN(S(=O)(=O)c5cn(C)cn5)CCCCN4[C@H]3CO)cc2)c1,-9,0,-2
O=C(C[C@@H]1CC[C@H]2NC[C@@H](O)COC[C@@H]2O1)NCCN1CCCC1,/,2,17
CC(C)NC(=O)N(C)C[C@@H]1Oc2ccc(NC(=O)Cc3cn(C)c4ccccc34)cc2C(=O)N([C@@H](C)CO)C[C@H]1C,16,-15,80*
COc1ccc(C(=O)N2CCC(C(=O)NCc3ccccn3)CC2)cc1,114*,/,/
Cc1ccc(S(=O)(=O)Nc2ccc3c(c2)CC(=O)N([C@H](C)CO)C[C@H](C)[C@@H](CN(C)C(=O)NC2CCCCC2)O3)cc1,19,1,-7
O=C(COC(=O)/C=C/c1ccccc1)Nc1cccnc1Cl,9,/,-5
CCN(C)C1CN(Cc2cn(Cc3ccccc3)nn2)S(=O)(=O)C1 (configuration not stated),/,0,21*
CO[C@H]1CN(C)C(=O)c2ccc(NC(=O)c3ccccc3)cc2OC[C@H](C)N(C(=O)CN(C)C)C[C@H]1C,5,0,29*
Cc1c(N(C)C(=O)COc2ccc3ccccc3c2)c(=O)n(-c2ccccc2)n1C,19,42*,-2
CC(C)(C)OC(=O)N(CCc1ccccc1)Cc1ccccc1OCc1ccc(NC(=O)C2CCC2)cc1,-4,/,-10
CO[C@H]1CN(C)C(=O)c2ccc(NC(=O)Nc3cccc(F)c3)cc2OC[C@H](C)N(C(=O)Nc2c(C)noc2C)C[C@@H]1C,2,0,-4
C[C@@H]1CN([C@H](C)CO)C(=O)c2cccc(NC(=O)Nc3ccccc3)c2O[C@H]1CN(C)S(=O)(=O)c1ccccc1,-17,-4,-5
CO[C@@H]1CN(C)C(=O)c2cc(NC(=O)C3CCOCC3)ccc2OC[C@@H](C)N(C)C[C@@H]1C,8,0,36*
CC(C)CC#Cc1ccc2c(c1)O[C@H](CN(C)C(=O)CN(C)C)[C@H](C)CN([C@H](C)CO)S2(=O)=O,-6,0,0
COc1ccc2c(c1)C(=O)N(c1ccccc1C)C(=O)C2(C)C,/,0,-11
CC(C)C12CN3CC(C(C)C)(CN(C1)C31C(=O)Nc3ccccc31)C2=O (configuration not stated),90*,/,/
COCC(=O)N(C)C[C@H]1Oc2ncc(C#Cc3cccnc3)cc2C(=O)N([C@@H](C)CO)C[C@@H]1C,-8,16,10
